The values that follow come from ChEMBL document CHEMBL1159035, “Click synthesis of estradiol-cyclodextrin conjugates as cell compartment selective estrogens” (Bioorg Med Chem, 2010).

For data set [1], the target named is T1, Estrogen receptor (Homo sapiens, UniProt P03372).
T1 sequence (P03372 whole entry): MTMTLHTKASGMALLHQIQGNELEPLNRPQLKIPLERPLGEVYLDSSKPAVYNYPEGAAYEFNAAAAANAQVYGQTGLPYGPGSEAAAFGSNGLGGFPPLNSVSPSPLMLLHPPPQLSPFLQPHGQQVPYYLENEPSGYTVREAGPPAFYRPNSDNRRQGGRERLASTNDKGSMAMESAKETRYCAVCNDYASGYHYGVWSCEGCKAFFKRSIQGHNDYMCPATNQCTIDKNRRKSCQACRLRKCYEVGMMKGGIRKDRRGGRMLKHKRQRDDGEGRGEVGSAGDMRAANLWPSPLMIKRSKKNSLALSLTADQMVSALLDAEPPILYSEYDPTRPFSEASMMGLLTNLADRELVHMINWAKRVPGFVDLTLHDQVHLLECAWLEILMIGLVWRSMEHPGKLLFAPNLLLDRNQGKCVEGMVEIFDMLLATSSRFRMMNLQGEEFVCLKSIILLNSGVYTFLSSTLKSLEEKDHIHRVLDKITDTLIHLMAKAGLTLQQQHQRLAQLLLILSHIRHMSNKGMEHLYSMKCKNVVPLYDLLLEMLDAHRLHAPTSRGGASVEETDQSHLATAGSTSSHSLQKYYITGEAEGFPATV
Description: Estrogenic activity at ERalpha in human Ishikawa cells assessed as stimulation of alkaline phosphatase activity after 4 days by microplate scanning spectrophotometry. The data set is classed as cell-based.

Data set [2] has as its target T1, Estrogen receptor. The experiment in a line: Antiestrogenic activity at ERalpha in human Ishikawa cells assessed as alkaline phosphatase activity after 4 days by microplate scanning spectrophotometry. It is filed as cell-based.
Data set [3] deals with T1, Estrogen receptor. The experiment in a line: Activation of ERalpha-mediated ERE activity in human T47D/PKC cells coexpressing PKCalpha after 18 hrs by luciferase reporter gene assay. The data set is classed as cell-based.
The target in data set [4] is T1, Estrogen receptor. Description: Activation of ERalpha-mediated ERE activity in human T47D/neo cells after 18 hrs by luciferase reporter gene assay. The data set is classed as cell-based. In general terms: In a reporter assay the amount or activity of a reporter protein is the signal.
The subject of data set [5] is MCF7. Description: Drug uptake in human MCF7 cells assessed as drug localization to cytoplasm at 100 nM after 24 hrs by confocal fluorescent microscopy. The settings on record: mcf7, 24 h, 0.1 µM. The data set is classed as ADME, cell-based. The method in brief: (§1)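 MCF-7 cells were grown 48 h at 37 °C, 5% CO2 in phenol-free medium with 10% stripped FBS, then exposed to rhodamine conjugates (100 nM) for 24 h. Rinsed twice with PBS, nuclei stained with Hoechst (0.2 µg/mL). Laser-scanning confocal imaging with rhodamine Ex/Em 544/576 nm, nuclear marker 345/420 nm, plus DIC and overlay. Several images of different cells and planes.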

The subject of data set [6] is MCF7. The experiment in a line: Drug uptake in human MCF7 cells assessed as drug localization to nucleus at 100 nM after 24 hrs by confocal fluorescent microscopy. The data set is classed as ADME, cell-based. As to conditions: mcf7, 24 h, 0.1 µM; call rule not given here. The method in brief:
as §1

Broadly, the EC50 is the concentration giving half of the maximal effect.

As to `C[C@]12CC[C@@H]3c4ccc(O)cc4CC[C@H]3[C@@H]1CC[C@@]2(O)C#Cc1ccc(CNC[C@H]2O[C@@H]3O[C@H]4[C@H](O)[C@@H](O)[C@@H](O[C@H]5[C@H](O)[C@@H](O)[C@@H](O[C@H]6[C@H](O)[C@@H](O)[C@@H](O[C@H]7[C@H](O)[C@@H](O)[C@@H](O[C@H]8[C@H](O)[C@@H](O)[C@@H](O[C@H]9[C@H](O)[C@@H](O)[C@@H](O[C@H]2[C@H](O)[C@H]3O)O[C@@H]9CO)O[C@@H]8CO)O[C@@H]7CO)O[C@@H]6CO)O[C@@H]5CO)O[C@@H]4CO)cc1`, in data set [1] (read-out: EC50), the EC50 stood at 4000 nM. Also, in data set [2], the IC50 entry was “Not Active”.

As to `NC[C@H]1O[C@@H]2O[C@H]3[C@H](O)[C@@H](O)[C@@H](O[C@H]4[C@H](O)[C@@H](O)[C@@H](O[C@H]5[C@H](O)[C@@H](O)[C@@H](O[C@H]6[C@H](O)[C@@H](O)[C@@H](O[C@H]7[C@H](O)[C@@H](O)[C@@H](O[C@H]8[C@H](O)[C@@H](O)[C@@H](O[C@H]1[C@H](O)[C@H]2O)O[C@@H]8CN)O[C@@H]7CN)O[C@@H]6CN)O[C@@H]5CN)O[C@@H]4CN)O[C@@H]3CN`, in data set [1] (ishikawa), the 50% effective concentration (EC50) entry is “Not Active”. Further, the IC50 result in data set [2] is listed as “Not Active”.

Turning to `[N-]=[N+]=NC[C@H]1O[C@@H]2O[C@H]3[C@H](O)[C@@H](O)[C@@H](O[C@H]4[C@H](O)[C@@H](O)[C@@H](O[C@H]5[C@H](O)[C@@H](O)[C@@H](O[C@H]6[C@H](O)[C@@H](O)[C@@H](O[C@H]7[C@H](O)[C@@H](O)[C@@H](O[C@H]8[C@H](O)[C@@H](O)[C@@H](O[C@H]1[C@H](O)[C@H]2O)O[C@@H]8CN=[N+]=[N-])O[C@@H]7CN=[N+]=[N-])O[C@@H]6CN=[N+]=[N-])O[C@@H]5C/N=[NH+]\[NH-])O[C@@H]4CN=[N+]=[N-])O[C@@H]3CN=[N+]=[N-]`, the EC50 result in data set [1] (ishikawa) is on record as “Not Active”. Moreover, in data set [2], the IC50 entry is listed as “Not Active”.

Turning to `Cn1cc([C@]2(O)CC[C@H]3[C@@H]4CCc5cc(O)ccc5[C@H]4CC[C@@]32C)nn1`, in data set [2], the IC50 entry is listed as “Not Active”.

`C[C@]12CC[C@@H]3c4ccc(O)cc4CC[C@H]3[C@@H]1CC[C@@]2(O)C#Cc1ccc(CO)cc1`: the concentration giving a half-maximal response (EC50) in data set [1] (read-out: EC50) was found to be 27 nM. Besides, the IC50 entry in data set [2] is “Not Active”.

`C[C@]12CC[C@@H]3c4ccc(O)cc4CC[C@H]3[C@@H]1CC[C@@]2(O)C#Cc1ccc(N)cc1`: the concentration for a half-maximal effect (EC50) in data set [1] (read-out: EC50) is 10 nM. In data set [2], the IC50 result was “Not Active”.

On to `C[C@]12CC[C@@H]3c4ccc(O)cc4CC[C@H]3[C@@H]1CC[C@@]2(O)C#Cc1ccc(CNC[C@H]2O[C@@H]3O[C@H]4[C@H](O)[C@@H](O)[C@@H](O[C@H]5[C@H](O)[C@@H](O)[C@@H](O[C@H]6[C@H](O)[C@@H](O)[C@@H](O[C@H]7[C@H](O)[C@@H](O)[C@@H](O[C@H]8[C@H](O)[C@@H](O)[C@@H](O[C@H]9[C@H](O)[C@@H](O)[C@@H](O[C@H]2[C@H](O)[C@H]3O)O[C@@H]9CNCc2ccc(C#C[C@]3(O)CC[C@H]9[C@@H]%10CCc%11cc(O)ccc%11[C@H]%10CC[C@@]93C)cc2)O[C@@H]8CNCc2ccc(C#C[C@]3(O)CC[C@H]8[C@@H]9CCc%10cc(O)ccc%10[C@H]9CC[C@@]83C)cc2)O[C@@H]7CNCc2ccc(C#C[C@]3(O)CC[C@H]7[C@@H]8CCc9cc(O)ccc9[C@H]8CC[C@@]73C)cc2)O[C@@H]6CNCc2ccc(C#C[C@]3(O)CC[C@H]6[C@@H]7CCc8cc(O)ccc8[C@H]7CC[C@@]63C)cc2)O[C@@H]5CNCc2ccc(C#C[C@]3(O)CC[C@H]5[C@@H]6CCc7cc(O)ccc7[C@H]6CC[C@@]53C)cc2)O[C@@H]4CNCc2ccc(C#C[C@]3(O)CC[C@H]4[C@@H]5CCc6cc(O)ccc6[C@H]5CC[C@@]43C)cc2)cc1`, for which the EC50 in data set [1] (read-out: EC50) came out at 300 nM. Besides, the IC50 entry in data set [2] is on record as “Not Active”.

`C[C@]12CC[C@@H]3c4ccc(O)cc4CC[C@H]3[C@@H]1CC[C@@]2(O)c1cn(C[C@H]2O[C@@H]3O[C@H]4[C@H](O)[C@@H](O)[C@@H](O[C@H]5[C@H](O)[C@@H](O)[C@@H](O[C@H]6[C@H](O)[C@@H](O)[C@@H](O[C@H]7[C@H](O)[C@@H](O)[C@@H](O[C@H]8[C@H](O)[C@@H](O)[C@@H](O[C@H]9[C@H](O)[C@@H](O)[C@@H](O[C@H]2[C@H](O)[C@H]3O)O[C@@H]9CO)O[C@@H]8CO)O[C@@H]7CO)O[C@@H]6CO)O[C@@H]5CO)O[C@@H]4CO)nn1`: in data set [1] (read-out: EC50), the concentration giving a half-maximal response (EC50) came to 4000 nM. The IC50 entry in data set [2] is listed as “Not Active”.

For the compound `C[C@]12CC[C@@H]3c4ccc(O)cc4CC[C@H]3[C@@H]1CC[C@@]2(O)c1cn(CC[C@H]2O[C@@H]3O[C@H]4[C@H](O)[C@@H](O)[C@@H](O[C@H]5[C@H](O)[C@@H](O)[C@@H](O[C@H]6[C@H](O)[C@@H](O)[C@@H](O[C@H]7[C@H](O)[C@@H](O)[C@@H](O[C@H]8[C@H](O)[C@@H](O)[C@@H](O[C@H]9[C@H](O)[C@@H](O)[C@@H](O[C@H]2[C@H](O)[C@H]3O)O[C@@H]9Cn2cc([C@]3(O)CC[C@H]9[C@@H]%10CCc%11cc(O)ccc%11[C@H]%10CC[C@@]93C)nn2)O[C@@H]8Cn2cc([C@]3(O)CC[C@H]8[C@@H]9CCc%10cc(O)ccc%10[C@H]9CC[C@@]83C)nn2)O[C@@H]7Cn2cc([C@]3(O)CC[C@H]7[C@@H]8CCc9cc(O)ccc9[C@H]8CC[C@@]73C)nn2)O[C@@H]6Cn2cc([C@]3(O)CC[C@H]6[C@@H]7CCc8cc(O)ccc8[C@H]7CC[C@@]63C)nn2)O[C@@H]5Cn2cc([C@]3(O)CC[C@H]5[C@@H]6CCc7cc(O)ccc7[C@H]6CC[C@@]53C)nn2)O[C@@H]4Cn2cc([C@]3(O)CC[C@H]4[C@@H]5CCc6cc(O)ccc6[C@H]5CC[C@@]43C)nn2)nn1`, the figures for the EC50 in data set [3], in data set [4] and in data set [1] (read-out: EC50) were 2 nM, greater than 100 nM and 200 nM, respectively. Also, the Drug uptake result in data set [5] is “Active”; in data set [6] it was “Not Active”. The IC50 entry in data set [2] was “Not Active”.

Turning to `CC#C[C@]1(O)CC[C@H]2[C@@H]3CCc4cc(O)ccc4[C@H]3CC[C@@]21C` [ESTROGEN], the half-maximal effective concentration (EC50) in data set [1] (read-out: EC50) came to 0.028 nM.
